Results: ChEMBL document CHEMBL1138359, “Syntheses of nicotinamide riboside and derivatives: effective agents for increasing nicotinamide adenine dinucleotide concentrations in mammalian cells” (J Med Chem, 2007)

Experiments:
[1] = Cell viability in mouse AB1 cells at 750 uM after 48 hrs by MTT assay relative to control; type: cell-based; details: read-out: Activity
In short: (§1)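 Cells grown 24 h, then exposed to 750 µM compound for 48 h. Viability read by MTT assay and given as % of untreated control. Duplicate experiments.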

[2] = Cell viability in HEK293 cells at 750 uM after 48 hrs by MTT assay relative to control; type: cell-based; details: human, read-out: Activity; in short: as §1
[3] = Cell viability in mouse Neuro 2a cells at 750 uM after 48 hrs by MTT assay relative to control; type: cell-based, N2a; details: read-out: Activity; in short: as §1
[4] = Increase in NAD+ concentration in mouse AB1 cells at 750 uM after 24 hrs by isotope-dilution technique; type: functional
[5] = system: HEK293; test: Increase in NAD+ concentration in HEK293 cells at 750 uM after 24 hrs by isotope-dilution technique; type: functional, Homo sapiens
[6] = Increase in NAD+ concentration in mouse Neuro 2a cells at 750 uM after 24 hrs by isotope-dilution technique; type: functional, N2a
[7] = Cytotoxicity against mouse AB1 cells; type: cell-based
[8] = system: HEK293; test: Cytotoxicity against HEK293 cells; type: cell-based; details: human
[9] = Cytotoxicity against mouse Neuro 2a cells; type: cell-based; details: n2a
[10] = Increase in NAD+ concentration in mouse AB1 cells at 670 uM after 24 hrs by isotope-dilution technique relative to control; type: functional
In short: (§2)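 Cells exposed to 670 µM compound for 24 h. NAD+ was then quantified by an MS-based isotope-dilution method using an 18O standard and expressed relative to untreated controls. All cell experiments were run in duplicate.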

[11] = system: HEK293; test: Increase in NAD+ concentration in HEK293 cells at 670 uM after 24 hrs by isotope-dilution technique relative to control; type: functional, Homo sapiens; in short: as §2
[12] = Increase in NAD+ concentration in mouse Neuro 2a cells at 670 uM after 24 hrs by isotope-dilution technique relative to control; type: functional, N2a; in short: as §2

| Compound | viability at 48 h, 750 µM [1] [%] | viability at 48 h, 750 µM [2] [%] | viability at 48 h, 750 µM [3] [%] | other results |
| --- | --- | --- | --- | --- |
| CCOC(=O)c1ccc[n+]([C@@H]2O[C@H](CO)[C@@H](O)[C@H]2O)c1 | 103 | 92 | 169 |  |
| CN(C)C(=O)c1ccc[n+]([C@@H]2O[C@H](CO)[C@@H](O)[C@H]2O)c1 | 132 | 78 | 35 |  |
| C=CCNC(=O)c1ccc[n+]([C@@H]2O[C@H](CO)[C@@H](O)[C@H]2O)c1 | 57 | 78 | 80 |  |
| COC(=O)c1ccc[n+]([C@@H]2O[C@H](CO)[C@@H](O)[C@H]2O)c1 | 125 | 94 | 76 |  |
| O=C(NCCO)c1ccc[n+]([C@@H]2O[C@H](CO)[C@@H](O)[C@H]2O)c1 | 101 | 77 | 51 |  |
| CNC(=O)c1ccc[n+]([C@@H]2O[C@H](CO)[C@@H](O)[C@H]2O)c1 | 79 | 72 | 76 |  |
| CCOC(=O)c1ccc[n+]([C@@H]2O[C@H](COC(C)=O)[C@@H](OC(C)=O)[C@H]2OC(C)=O)c1 |  |  |  | Activity [4]: 130%; Activity [5]: 160%; Activity [6]: 260%; Activity [7]: Non-toxic; Activity [8]: Non-toxic; Activity [9]: Non-toxic |
| O=C(O)c1ccc[n+]([C@@H]2O[C@H](CO)[C@@H](O)[C@H]2O)c1 | 111 | 92 | 125 | Activity [10]: 1.5%; Activity [11]: 1.9%; Activity [12]: 1.7% |
| CCNC(=O)c1ccc[n+]([C@@H]2O[C@H](CO)[C@@H](O)[C@H]2O)c1 | 57 | 48 | 38 |  |
| NC(=O)c1ccc[n+]([C@@H]2O[C@H](CO)[C@@H](O)[C@H]2O)c1 [NICOTINAMIDE RIBOSIDE] | 123 | 111 | 107 |  |
